{"data": "Measured values of several laboratories", "target": "Glycogen synthase kinase-3 beta (GSK3B, Homo sapiens, UniProt P49841)", "method": "competition with immobilised ligand", "note": "Lines come from different studies, so protocols differ."}
{"SMILES": "O=C(Nc1c[nH]nc1C(=O)NC1CCNCC1)c1cc(F)cc(F)c1", "effect on": "binding", "tested at": "1 µM", "remaining binding [%]": 0.5}
{"SMILES": "N#Cc1ccccc1CSc1nnc2c(n1)[nH]c1ccccc12", "effect on": "binding", "tested at": "10 µM", "remaining binding [%]": 100}
{"SMILES": "CNC(=O)[C@@H]1CC[C@@H](n2c(-c3ccc4cnccc4c3)nc3ccc(C(=O)NCc4cccc(C(N)=O)c4)cc32)C1", "effect on": "binding", "tested at": "1 µM", "remaining binding [%]": 95}
{"SMILES": "Cc1cnc(Nc2ccc(C(=O)N3CCC(N4CCCC4)CC3)cc2)nc1-c1cc2ccccc2s1", "effect on": "binding", "tested at": "1 µM", "remaining binding [%]": 51}
{"SMILES": "O=C(Nc1ccc(Oc2ccc(F)cc2)cc1)N1CCc2ncccc2[C@H]1c1ccc(F)cc1", "effect on": "cell-free assay", "tested at": "1 µM", "remaining binding [%]": 100}
{"SMILES": "F[C@@H]1CCN(c2nccc(-c3cnn4ncccc34)n2)C1", "effect on": "binding", "tested at": "1 µM", "remaining binding [%]": 75}
{"SMILES": "N#Cc1ccc(Nc2ccc3[nH]c(=O)[nH]c3c2)c(Cl)c1", "effect on": "cell-free assay", "tested at": "1 µM", "remaining binding [%]": 96}
{"SMILES": "c1cncc(-c2cccc(Nc3nccc(NC4CCCCC4)n3)c2)c1", "effect on": "binding", "tested at": "10 µM", "remaining binding [%]": 89}
{"SMILES": "CCN1CCN(Cc2ccc(C(=O)Nc3ccc(C)c(Oc4ccc5c(c4)CC(=O)N5)c3)cc2C(F)(F)F)CC1", "effect on": "binding", "tested at": "1 µM", "remaining binding [%]": 100}
{"SMILES": "C=CC(=O)N1CCC(C(=O)NCC(=O)N2CCN(c3nc(-c4cnc(N)nc4C(F)F)nc(N4CCOCC4)n3)CC2)CC1", "effect on": "binding", "tested at": "1 µM", "remaining binding [%]": 74}
{"SMILES": "COc1cc(-c2cn(C3CCc4ccccc4N(CC(F)(F)F)C3=O)nn2)ccc1-n1ccc(C)n1 (stereo not shown)", "effect on": "cell-free assay", "tested at": "1 µM", "remaining binding [%]": 85}
{"SMILES": "C[C@H]1CCN(c2nccc(-c3cnn4ncccc34)n2)C1", "effect on": "binding", "tested at": "1 µM", "remaining binding [%]": 98}
{"SMILES": "O=C(NCCCN1CCOCC1)c1ccc(Nc2ncc(Cl)c(-c3ccc(Cl)s3)n2)cc1", "effect on": "binding", "tested at": "1 µM", "remaining binding [%]": 95}
{"SMILES": "Cc1cc(NC(=O)c2cccc(S(F)(F)(F)(F)F)c2)cc(-n2ccn3nc(-c4cccnc4)cc23)c1", "effect on": "cell-free assay", "tested at": "1 µM", "remaining binding [%]": 85.4}
{"SMILES": "O=C(c1ccc(Nc2nccc(-c3cc4ccccc4s3)n2)cc1)N1CCC(N2CCCC2)CC1", "effect on": "binding", "tested at": "1 µM", "remaining binding [%]": 95}
{"SMILES": "C[C@H](c1ccnc(Nc2nc3ccc(-c4cc(N(C)C)ncn4)cc3[nH]2)c1)N1CCN(C(=O)CC(F)(F)F)CC1", "effect on": "cell-free assay", "tested at": "0.1 µM", "remaining binding [%]": 100}
{"SMILES": "C[C@@H]1CN(c2ccc3ncc(-c4ccc5[nH]nc(C6CC6)c5c4)n3n2)C[C@H](C)O1", "effect on": "binding", "tested at": "50 nM", "remaining binding [%]": 76}
{"SMILES": "CN(C)CC#Cc1ccc(OCCCc2sc(N3CCc4cccc(C(=O)Nc5nc6ccccc6s5)c4C3)nc2C(=O)O)c(F)c1", "effect on": "cell-free assay", "tested at": "1 µM", "remaining binding [%]": 93}
{"SMILES": "COC(=O)Nc1nc2ccc(C(=O)c3ccccc3)cc2[nH]1", "effect on": "cell-free assay", "tested at": "10 µM", "remaining binding [%]": 35}
